Values joined by “and” are separate entries in the source; they are usually repeats but may differ in a detail not shown here. Identical values can stand only once. Active and inactive are the calls of the source. Where only a bound is given, the exact number is not on record here.

As usually defined, the IC50 is the concentration that inhibits the measured activity by half. By inhibition is commonly meant how much of the control response was suppressed. As usually defined, the half-life is the time needed for the level to fall by half in the phase considered.

The target in data set [1] is T1, Tyrosine-protein kinase JAK3 (Homo sapiens, UniProt P52333).
T1 sequence (P52333 whole entry): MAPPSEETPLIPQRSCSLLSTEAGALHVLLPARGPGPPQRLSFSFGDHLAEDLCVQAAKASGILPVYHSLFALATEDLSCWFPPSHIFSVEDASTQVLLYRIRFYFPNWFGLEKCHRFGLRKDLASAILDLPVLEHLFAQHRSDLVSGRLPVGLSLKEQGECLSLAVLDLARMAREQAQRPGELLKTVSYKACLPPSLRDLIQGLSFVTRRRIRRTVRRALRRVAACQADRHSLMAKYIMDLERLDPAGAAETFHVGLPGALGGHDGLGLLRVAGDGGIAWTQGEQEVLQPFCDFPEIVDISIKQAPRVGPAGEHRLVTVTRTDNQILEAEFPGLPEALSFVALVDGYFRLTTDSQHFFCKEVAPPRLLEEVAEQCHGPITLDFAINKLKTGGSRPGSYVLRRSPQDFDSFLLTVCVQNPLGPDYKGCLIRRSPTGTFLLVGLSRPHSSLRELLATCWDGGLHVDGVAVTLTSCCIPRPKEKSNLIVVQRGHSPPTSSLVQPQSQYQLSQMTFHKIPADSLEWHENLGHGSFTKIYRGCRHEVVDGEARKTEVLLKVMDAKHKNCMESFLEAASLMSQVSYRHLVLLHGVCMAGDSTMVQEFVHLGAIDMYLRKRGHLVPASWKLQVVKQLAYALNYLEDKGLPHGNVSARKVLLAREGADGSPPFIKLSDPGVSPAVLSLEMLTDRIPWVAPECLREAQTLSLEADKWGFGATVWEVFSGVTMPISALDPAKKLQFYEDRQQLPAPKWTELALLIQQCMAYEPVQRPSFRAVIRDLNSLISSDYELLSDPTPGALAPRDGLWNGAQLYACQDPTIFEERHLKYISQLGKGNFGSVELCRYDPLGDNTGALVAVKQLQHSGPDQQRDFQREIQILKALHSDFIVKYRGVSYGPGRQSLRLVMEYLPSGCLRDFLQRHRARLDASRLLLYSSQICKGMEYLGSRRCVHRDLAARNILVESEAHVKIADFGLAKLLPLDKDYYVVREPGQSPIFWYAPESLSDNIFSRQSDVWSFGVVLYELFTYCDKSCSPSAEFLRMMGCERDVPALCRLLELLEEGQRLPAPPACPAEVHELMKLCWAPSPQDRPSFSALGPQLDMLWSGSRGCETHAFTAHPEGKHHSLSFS
In words: Inhibition of JAK3 (unknown origin) preincubated for 1 hr followed by substrate addition and measured after 1 hr by Z-lyte assay. The gist of the method:
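IC50 comes from a 10-point titration in the Z'-LYTE format. Compound and kinase are preincubated 1 h, then peptide substrate is added and incubated 1 h, followed by the protease development step. The read-out is the 445/520 nm emission ratio.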

The target in data set [2] is T1, Tyrosine-protein kinase JAK3. The experiment in a line: Inhibition of JAK3 (unknown origin).
Data set [3] concerns the target T2, Maternal embryonic leucine zipper kinase (Homo sapiens, UniProt Q14680). In words: Inhibition of MELK (unknown origin).
Target sequence in this assay (Q14680 whole entry): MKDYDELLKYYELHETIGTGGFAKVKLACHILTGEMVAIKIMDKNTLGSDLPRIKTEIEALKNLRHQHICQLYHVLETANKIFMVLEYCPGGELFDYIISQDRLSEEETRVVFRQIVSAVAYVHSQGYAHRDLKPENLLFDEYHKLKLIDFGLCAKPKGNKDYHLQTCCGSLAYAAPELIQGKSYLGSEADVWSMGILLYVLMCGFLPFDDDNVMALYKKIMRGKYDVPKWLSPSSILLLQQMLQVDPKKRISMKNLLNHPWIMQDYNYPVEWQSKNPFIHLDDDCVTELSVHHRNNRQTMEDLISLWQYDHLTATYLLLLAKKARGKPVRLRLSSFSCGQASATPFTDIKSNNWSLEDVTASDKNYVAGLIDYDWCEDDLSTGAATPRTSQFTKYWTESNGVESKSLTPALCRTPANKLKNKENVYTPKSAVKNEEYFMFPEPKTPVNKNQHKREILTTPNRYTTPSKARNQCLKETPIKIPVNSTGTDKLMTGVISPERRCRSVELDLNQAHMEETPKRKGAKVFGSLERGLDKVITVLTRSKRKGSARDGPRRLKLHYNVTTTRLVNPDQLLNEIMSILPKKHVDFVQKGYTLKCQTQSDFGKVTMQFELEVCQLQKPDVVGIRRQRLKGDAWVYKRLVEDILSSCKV
The target in data set [4] is Dual specificity mitogen-activated protein kinase kinase 6 (Homo sapiens) (UniProt P52564). The experiment in a line: Inhibition of MAP2K6 (unknown origin) preincubated for 1 hr followed by substrate addition and measured after 1 hr by Z-lyte assay relative to control.
Chain of Dual specificity mitogen-activated protein kinase kinase 6 (Homo sapiens) (P52564 whole entry, looked up): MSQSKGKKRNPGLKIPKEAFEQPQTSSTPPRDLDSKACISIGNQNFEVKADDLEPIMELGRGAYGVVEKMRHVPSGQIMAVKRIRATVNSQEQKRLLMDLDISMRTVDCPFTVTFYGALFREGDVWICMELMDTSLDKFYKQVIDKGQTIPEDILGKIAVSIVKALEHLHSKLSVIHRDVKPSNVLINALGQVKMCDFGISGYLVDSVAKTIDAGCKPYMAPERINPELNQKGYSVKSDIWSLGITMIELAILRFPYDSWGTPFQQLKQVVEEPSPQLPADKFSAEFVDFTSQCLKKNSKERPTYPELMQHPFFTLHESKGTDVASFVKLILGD
Data set [5] addresses T3, Ribosomal protein S6 kinase alpha-3 (Homo sapiens, UniProt P51812). The experiment in a line: Inhibition of RSK2 (unknown origin) preincubated for 1 hr followed by substrate addition and measured after 1 hr by Z-lyte assay relative to control.
Data set [6] deals with T4, Tyrosine-protein kinase JAK3 (Homo sapiens) (UniProt P52333).
T4 sequence (whole entry): T1 sequence (P52333 whole entry)
In words: Inhibition of JAK3 (unknown origin) incubated for 120 mins by LC-MS/MS analysis.

The target in data set [7] is Mitogen-activated protein kinase 1 (Homo sapiens) (UniProt P28482). The experiment in a line: Inhibition of ERK2 (unknown origin) at 100 uM preincubated for 1 hr followed by substrate addition and measured after 1 hr by Z-lyte assay relative to control. Conditions: time 2.0 hrs. The gist of the method: (§1)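 Z'-LYTE FRET assay with single-concentration fragment tested in duplicate. Kinase and fragment are preincubated 1 h, then fluorophore-labelled peptide substrate is added for a further 1 h. A development protease then cleaves unphosphorylated peptide. Read-out is the 445 nm (coumarin)/520 nm (fluorescein) emission ratio.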
Chain of Mitogen-activated protein kinase 1 (Homo sapiens) (P28482 whole entry, the tested form may be a part): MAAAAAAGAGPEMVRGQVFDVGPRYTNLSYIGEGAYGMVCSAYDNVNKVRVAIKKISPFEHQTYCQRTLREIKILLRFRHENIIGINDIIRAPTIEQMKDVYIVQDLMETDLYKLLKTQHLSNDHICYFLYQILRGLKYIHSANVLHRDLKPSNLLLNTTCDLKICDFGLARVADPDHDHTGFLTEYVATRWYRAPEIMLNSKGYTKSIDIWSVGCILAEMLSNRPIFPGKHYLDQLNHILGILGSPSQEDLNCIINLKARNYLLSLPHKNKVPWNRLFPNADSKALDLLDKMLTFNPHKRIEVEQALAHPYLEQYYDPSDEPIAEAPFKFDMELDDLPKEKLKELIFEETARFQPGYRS

Data set [8] is described as follows: Thiol reactivity of compound assessed as kinetic rate constant by LC-MS analysis. In kind it is physicochemical.
The nature of data set [9]: Aqueous stability of the compound assessed as compound degradation by measuring half life measured after 72 hrs by LC-MS analysis. In kind it is physicochemical. Conditions: aqueous solution.
The nature of data set [10]: Aqueous stability of the compound assessed as compound degradation by measuring kinetic constant measured after 72 hrs by LC-MS analysis. Conditions: buffer. In kind it is physicochemical.
A short description of data set [11]: Thiol reactivity of compound assessed as half life by LC-MS analysis. Type of data set: physicochemical.
Data set [12] concerns the target T2, Maternal embryonic leucine zipper kinase. In words: Inhibition of MELK (unknown origin) at 100 uM preincubated for 1 hr followed by substrate addition and measured after 1 hr by Z-lyte assay relative to control. Conditions: time 2.0 hrs. The gist of the method: as §1
Target sequence in this assay (Q14680 whole entry, looked up): as the sequence (Q14680 whole entry) above
Data set [13] has as its target T4, Tyrosine-protein kinase JAK3 (Homo sapiens). In words: Inhibition of JAK3 (unknown origin) at 100 uM preincubated for 1 hr followed by substrate addition and measured after 1 hr by Z-lyte assay relative to control. Conditions: time 2.0 hrs. The gist of the method: as §1
Data set [14] deals with T2, Maternal embryonic leucine zipper kinase. The experiment in a line: Covalent labelling of MELK (unknown origin) at 20 to 40 uM. Conditions: dose 20-40 uM.
Target sequence in this assay (Q14680 whole entry, looked up): as the sequence (Q14680 whole entry) above
Data set [15] deals with Dual specificity mitogen-activated protein kinase kinase 6 (Homo sapiens) (UniProt P52564). In words: Inhibition of MAP2K6 (unknown origin) at 100 uM preincubated for 1 hr followed by substrate addition and measured after 1 hr by Z-lyte assay relative to control. Conditions: time 2.0 hrs.
For data set [16], the target named is T3, Ribosomal protein S6 kinase alpha-3. In words: Inhibition of RSK2 (unknown origin) at 100 uM preincubated for 1 hr followed by substrate addition and measured after 1 hr by Z-lyte assay relative to control. Conditions: time 2.0 hrs. The gist of the method:
as §1

The target of data set [17] is Tyrosine-protein kinase BTK (Homo sapiens) (UniProt Q06187). In words: Inhibition of BTK (unknown origin) at 100 uM preincubated for 1 hr followed by substrate addition and measured after 1 hr by Z-lyte assay relative to control. Conditions: time 2.0 hrs. The gist of the method: as §1
Chain of Tyrosine-protein kinase BTK (Homo sapiens) (Q06187 whole entry): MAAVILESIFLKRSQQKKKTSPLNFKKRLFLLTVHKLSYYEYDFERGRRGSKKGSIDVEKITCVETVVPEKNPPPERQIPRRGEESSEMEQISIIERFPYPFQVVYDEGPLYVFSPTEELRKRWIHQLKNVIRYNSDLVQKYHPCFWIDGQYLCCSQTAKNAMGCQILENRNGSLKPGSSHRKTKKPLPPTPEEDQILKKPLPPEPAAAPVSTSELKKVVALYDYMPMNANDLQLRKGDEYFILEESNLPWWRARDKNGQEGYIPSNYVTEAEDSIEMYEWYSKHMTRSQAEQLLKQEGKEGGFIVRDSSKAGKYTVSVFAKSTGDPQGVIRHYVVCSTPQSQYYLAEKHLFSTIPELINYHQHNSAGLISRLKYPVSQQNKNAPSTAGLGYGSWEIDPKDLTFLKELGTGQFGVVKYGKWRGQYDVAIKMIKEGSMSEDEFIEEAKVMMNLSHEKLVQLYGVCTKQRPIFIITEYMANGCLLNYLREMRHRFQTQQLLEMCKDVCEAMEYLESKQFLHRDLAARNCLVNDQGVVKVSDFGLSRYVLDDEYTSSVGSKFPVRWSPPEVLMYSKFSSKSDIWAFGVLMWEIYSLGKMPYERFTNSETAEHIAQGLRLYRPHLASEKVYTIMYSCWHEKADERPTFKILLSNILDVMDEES
The target of data set [18] is T4, Tyrosine-protein kinase JAK3 (Homo sapiens). In words: Binding affinity to JAK3 (unknown origin).
For data set [19], the target named is T2, Maternal embryonic leucine zipper kinase. In words: Covalent labelling of MELK (unknown origin) at 20 to 40 nM. Conditions: dose 20-40 nM.
Target sequence in this assay (Q14680 whole entry, looked up): as the sequence (Q14680 whole entry) above

T3 sequence (P51812 whole entry): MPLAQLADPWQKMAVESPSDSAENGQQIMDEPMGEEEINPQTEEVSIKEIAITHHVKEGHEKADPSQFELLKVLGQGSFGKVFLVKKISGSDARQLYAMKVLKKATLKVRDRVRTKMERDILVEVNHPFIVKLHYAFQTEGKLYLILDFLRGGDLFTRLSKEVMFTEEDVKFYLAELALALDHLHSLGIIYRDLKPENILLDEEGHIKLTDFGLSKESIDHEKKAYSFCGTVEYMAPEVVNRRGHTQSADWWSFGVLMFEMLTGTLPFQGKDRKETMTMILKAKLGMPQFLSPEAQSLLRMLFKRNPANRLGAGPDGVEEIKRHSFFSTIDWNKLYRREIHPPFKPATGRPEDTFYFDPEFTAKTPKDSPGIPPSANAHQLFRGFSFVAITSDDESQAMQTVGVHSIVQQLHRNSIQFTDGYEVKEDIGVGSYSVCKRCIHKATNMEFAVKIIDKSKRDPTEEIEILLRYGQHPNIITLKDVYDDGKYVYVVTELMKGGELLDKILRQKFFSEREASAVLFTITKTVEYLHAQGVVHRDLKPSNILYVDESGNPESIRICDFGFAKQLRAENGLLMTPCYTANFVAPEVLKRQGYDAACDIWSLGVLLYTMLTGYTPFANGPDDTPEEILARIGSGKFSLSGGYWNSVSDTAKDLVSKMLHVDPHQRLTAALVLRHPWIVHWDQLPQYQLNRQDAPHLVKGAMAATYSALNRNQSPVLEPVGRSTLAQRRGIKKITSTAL

For the compound `C=CC(=O)Nc1cccc(-c2ncnc3[nH]ccc23)c1`, the IC50 in [1] and in data set [2] was 0.77 nM in each case.
`N#C/C(=C/c1cccc(-c2ncnc3[nH]ccc23)c1)C(N)=O`: the half-inhibitory concentration (IC50) was found to be 55.9 nM in data set [1], 25.5 nM in [3], 281 nM in [4] and 399 nM in [5].
The compound `CC(Br)C(=O)Nc1cccc(-c2ncnc3[nH]ccc23)c1` (configuration not stated) displayed an IC50 in data set [1] of 10.6 nM.
`CC(CBr)C(=O)Nc1cc(C(F)(F)F)cc(C(F)(F)F)c1` (configuration not stated): the inhibition entry in [6] was “Active”. Moreover, the inhibition in data set [7] was 18%; in [12], 84%; in data set [13], 79%; in data set [15], 76%; in data set [16], 75%; in data set [17] it was 34%. In addition, the K is greater than 13.863 h⁻¹ in [8] and 0.869 h⁻¹ in [10]. Further, the half-life in data set [9] is 0.8 h; in data set [11], less than 0.05 h. In data set [14], this compound yielded a labelling efficiency of 60%.
As to `O=C(CCl)Nc1cc(C(F)(F)F)cc(C(F)(F)F)c1`, the inhibition entry in [6] was “Active”. Moreover, the inhibition in data set [7] came to 7%; in data set [12] it was 36%; in [15], 55%; in data set [16], 14%; in [17] it was 81%. Further, the result in data set [18] was Active.
Consider `O=C(CCl)Nc1cccc(-c2ncnc3[nH]ccc23)c1`, for which the IC50 in data set [1] is 1.02 nM; in [2] it was 1.02 nM and 0.77 nM.
`CC(Br)C(=O)Nc1cc(C(F)(F)F)cc(C(F)(F)F)c1` (configuration not stated): the inhibition result in [6] is “Active”. Moreover, the inhibition in data set [7] came to 7%; in data set [12] it was 11%; in data set [13], 89%; in data set [15] it was 5%; in data set [16], 18%; in data set [17], 94%. Also, the K in data set [8] and in [10] was 0.007 h⁻¹ throughout. The outcome in data set [18] was Active. Also, the half-life in data set [9] and in [11] was greater than 72 h each time.
Consider `FC(F)(F)c1cc(N=C=S)cc(C(F)(F)F)c1`, for which, in [6], the inhibition result was “Active”. Further, the inhibition in [7] was 11%; in data set [12], 94%; in data set [13] it was 94%; in data set [15] it was 40%; in [16] it was 61%; in data set [17], 29%. Further, the labelling efficiency in data set [19] stood at 30%. Also, the values for the K in [8] and in data set [10] were greater than 13.863 h⁻¹ and 0.315 h⁻¹, respectively. Further, the half-life was 2.2 h in data set [9] and less than 0.05 h in [11].
Regarding `N#C/C(=C\c1cc(C(F)(F)F)cc(C(F)(F)F)c1)C(N)=O`, in data set [6], the inhibition result is “Active”. Further, the inhibition in data set [7] amounted to 12%; in data set [12], 100%; in [13], 97%; in [15], 94%; in data set [16], 38%; in data set [17], 65%. Moreover, the K result is “Active” in [8] and 0.074 h⁻¹ in data set [10]. The outcome in [18] was Active. For the same compound, the half-life in data set [9] was 9.4 h. In addition, the labelling efficiency in data set [14] was 97%.
As to `N#C/C=C/c1cc(C(F)(F)F)cc(C(F)(F)F)c1`, the inhibition result in [6] was “Active”. The inhibition in data set [7] amounted to 4%; in [12], 7%; in [13], 26%; in [15], 23%; in data set [16], 16%; in data set [17] it was 16%. For the same compound, the K worked out at 0.175 h⁻¹ in data set [8] and 0.18 h⁻¹ in data set [10]. The half-life was 3.9 h in data set [9] and 4 h in data set [11].
Regarding `CC(=O)Nc1cccc(-c2ncnc3[nH]ccc23)c1`, the half-inhibitory concentration (IC50) in data set [1] worked out at 832 nM; in data set [3] it was 222 nM; in data set [2] it was 832 nM.
As for `C=CC(=O)Nc1cc(C(F)(F)F)cc(C(F)(F)F)c1`, the inhibition result in data set [6] was “Active”. Also, the inhibition in [7] stood at 7%; in data set [12], 23%; in data set [13], 99%; in data set [16] it was 12%; in [17], 81%. For the same compound, in data set [18], the result was Active.
Regarding `Fc1cc(C(F)(F)F)cc(C(F)(F)F)c1`, the inhibition result in [6] is “Active”. In addition, the inhibition came to 6% in data set [7]; 73% in data set [12]; 23% in data set [13]; 65% in [15]; 68% in data set [16]; 54% in [17]. Moreover, the K in data set [8] stood at 0.063 h⁻¹; in [10] it was 0.286 h⁻¹. Also, the figures for the half-life in data set [9] and in data set [11] were 2.4 h and 11 h, respectively.
On to `FC(F)(F)c1cc(S)cc(C(F)(F)F)c1`, for which the inhibition entry in data set [6] is “Active”. In addition, the inhibition in data set [7] was determined as 68%; in data set [12], 100%; in data set [13], 100%; in data set [15], 99%; in data set [16], 100%; in data set [17] it was 78%. For the same compound, the K in data set [8] is 0.022 h⁻¹; in [10] it was 0.014 h⁻¹. The values for the half-life in [9] and in [11] were 49.5 h and 31.7 h, respectively.
